From ChEMBL document CHEMBL4811246, “New organoselenides (NSAIDs-Se derivatives) as potential anticancer agents: Synthesis, biological evaluation and in silico calculations” (Eur J Med Chem, 2021)
Active and inactive are the calls of the source. The rule behind the calls is not given here.

Assays:
[1] = test system: Caco-2; assay: Cytotoxicity against human Caco2 cells assessed as reduction in cell viability measured upto 72 hrs by MTT assay; format: functional, cell-based; settings: Caco-2, 72 h
Method in brief: (§1)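 ATCC cells grown in RPMI 1640 with 10% FBS and penicillin/streptomycin at 37 °C, 5% CO2. Cells seeded at 1×10^4 per well and allowed 24 h to attach, then exposed to graded compound concentrations for 24, 48 and 72 h, DMSO kept below 1.25%. MTT added 3 h before the end, formazan dissolved in DMSO, OD read at 570 nm. IC50 from viability, three repetitions, mean ± SD.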

[2] = Antioxidant activity assessed as bleomycin-Fe2+-induced DNA degradation by measuring absorbance at 0.1 mg/ml after 1 hr; format: functional; parameters: unit not given here
Method in brief: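 Stopped with EDTA, then TBA (1% w/v) and HCl (25% v/v) added and heated 80 °C for 30 min. After cooling on ice, DNA damage read as absorbance increase at 532 nm. L-ascorbic acid positive control.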

[3] = Antioxidant activity assessed as DPPH radical scavenging activity incubated for 30 mins under dark condition relative to control; format: functional; parameters: concentration or dose not given beside the values
Method in brief: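 DPPH radical scavenging: test samples at a range of concentrations mixed with DPPH solution and held 30 min in the dark, then absorbance read at 517 nm. Ascorbic acid and ebselen served as positive controls and DMSO as negative control. % activity = [(control A − sample A)/control A] × 100. Mean ± SD of three independent experiments.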

[4] = Antioxidant activity assessed as GPx-like activity by measuring oxidation of NADPH to NADP+ by NADPH-reductase coupled assay; format: functional
Method in brief: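 NADPH/glutathione reductase coupled GPx-like assay: 50 mM phosphate buffer with 0.1% Triton X-100, NADPH reagent containing GSH, glutathione reductase and NADPH, and compound (0.01 ml of 41 mM). Reaction started with H2O2 (0.8 mM), and A340 decrease followed over 3 min to give ΔA/min. Values background-corrected for the H2O2 plus GSH reaction. Ebselen positive control.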

[5] = test system: BGC-823; assay: Cytotoxicity against human BGC-823 cells assessed as reduction in cell viability measured upto 72 hrs by MTT assay; format: functional, cell-based; settings: BGC-823, 72 h; method in brief: as §1
[6] = test system: PC-3; assay: Cytotoxicity against human PC-3 cells assessed as reduction in cell viability measured upto 72 hrs by MTT assay; format: functional, cell-based; settings: PC-3, 72 h; method in brief: as §1
[7] = test system: MCF7; assay: Cytotoxicity against human MCF7 cells assessed as reduction in cell viability measured upto 72 hrs by MTT assay; format: functional, cell-based; settings: MCF7, 72 h; method in brief: as §1
[8] = Antioxidant activity assessed as DPPH radical scavenging activity incubated for 30 mins under dark condition relative to vitamin C; format: functional
[9] = test system: BGC-823; assay: Induction of apoptosis in human BGC-823 cells assessed as upregulation of IL-2 protein expression at IC50 after 48 hrs by ELISA; format: functional, cell-based
Method in brief: (§2)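 Cells harvested with trypsin and lysed by freeze-thaw in liquid nitrogen, then total protein isolated. Bcl-2 and IL-2 quantified by ELISA, read at 450 nm.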

[10] = test system: BGC-823; assay: Induction of apoptosis in human BGC-823 cells assessed as upregulation of caspase-3 protein expression at IC50 after 48 hrs by ELISA; format: functional, cell-based
[11] = test system: BGC-823; assay: Induction of apoptosis in human BGC-823 cells assessed as down regulation of Bcl-2 protein expression at IC50 after 48 hrs by ELISA; format: functional, cell-based; method in brief: as §2

SMILES	IC50 [1] [µM]	Activity [2]	inhibition [3] [%]	Activity [4]	IC50 [5] [µM]	IC50 [6] [µM]	IC50 [7] [µM]	fold change (FC) [8]	Activity [9]	Activity [10]	Activity [11]
CC(C(=O)OCCC[Se]C#N)c1cccc(C(=O)c2ccccc2)c1 (stereo not given)	19.7	67.6	57.1	Active	12.6	12.6	8.3				
COc1ccc2c(c1)c(CC(=O)OCCC[Se]C#N)c(C)n2C(=O)c1ccc(Cl)cc1	32.4	72.4	44.3		35.5	21.8	29.3	0.4			
COc1ccc2cc(C(C)C(=O)OCCC[Se]C(F)(F)F)ccc2c1 (stereo not given)	16.3	91.4	37		10.8	18.4	12.4				
CCc1cccc2c3c([nH]c12)C(CC)(CC(=O)OCCC[Se]C(F)(F)F)OCC3 (stereo not given)	10.4	86.4	41.4	Active	18.5	19.7	8.7	0.4			
CC1=C(CC(=O)OCCC[Se]C(F)(F)F)c2cc(F)ccc2/C1=C\c1ccc([S+](C)[O-])cc1 (stereo not given)	16.4	73.7	44.9	Active	14.4	11.6	19.6	0.5			
COc1ccc2c(c1)c(CC(=O)OCCC[Se]C(F)(F)F)c(C)n2C(=O)c1ccc(Cl)cc1	10.5	62.6	36.6		7.3	7.8	9.3	0.4			
O=C(OCCC[Se]C(F)(F)F)c1ccccc1Nc1cccc(C(F)(F)F)c1	3.5	115	68.6		2.7	5.8	4.2	0.7	Active	Active	Active
CC(=O)Oc1ccccc1C(=O)O [ASPIRIN]	> 50				> 50	> 50	> 50				
O=C1O[C@H]([C@@H](O)CO)C(O)=C1O		297	96.4					1			
CC(C)Cc1ccc(C(C)C(=O)O)cc1 (stereo not given) [IBUPROFEN]	> 50				> 50	> 50	> 50				
CC(C)Cc1ccc(C(C)C(=O)OCCC[Se]C#N)cc1 (stereo not given)	14.5	60.3	31.2		24.5	22.5	19.5	0.3			
CC(C(=O)OCCC[Se]C(F)(F)F)c1ccc(-c2ccccc2)c(F)c1 (stereo not given)	4.5	119	73.5		2.5	3.3	2.7	0.8	Active	Active	Active
CCc1cccc2c3c([nH]c12)C(CC)(CC(=O)OCCC[Se]C#N)OCC3 (stereo not given)	11.5	69.4	30.4		21.4	31.4	14.4	0.3			
CC(C(=O)OCCC[Se]C#N)c1ccc(-c2ccccc2)c(F)c1 (stereo not given)	27.5	86.5	17.2		29.4	19.7	22.4				
COc1ccc2cc([C@H](C)C(=O)O)ccc2c1 [NAPROXEN]	> 50				> 50	> 50	> 50				
CC(C(=O)OCCC[Se]C(F)(F)F)c1cccc(C(=O)c2ccccc2)c1 (stereo not given)	9.5	128	66.3	Active	4.8	8.8	6.5	0.7	Active	Active	Active
O=c1[nH]cc(F)c(=O)[nH]1 [FLUOROURACIL]	7.8				15.4	9.5					
COc1ccc2cc(C(C)C(=O)OCCC[Se]C#N)ccc2c1 (stereo not given)	21.5	81.6	24.6		17.3	22	32.8				
CC(C)Cc1ccc(C(C)C(=O)OCCC[Se]C(F)(F)F)cc1 (stereo not given)	9.5	95.7	48.5	Active	14.3	10.4	9.9	0.5			
CC1=C(CC(=O)OCCC[Se]C#N)c2cc(F)ccc2/C1=C\c1ccc([S+](C)[O-])cc1 (stereo not given)	28.6	91.3	45.7	Active	17.5	22.3	31.3	0.5			
CC(=O)Oc1ccccc1C(=O)OCCC[Se]C#N	14.5	78.3	27.3		17.3	11.2	8.9	0.3			
N#C[Se]CCCOC(=O)c1ccccc1Nc1cccc(C(F)(F)F)c1	8.4	76.1	51.5		13.7	7.5	14.2	0.5			
Cc1cccc(Nc2ccccc2C(=O)OCCC[Se]C(F)(F)F)c1C	13.3	77.6	23.3		19.6	24.5	8.5	0.3			
